Measured values taken from ChEMBL document CHEMBL4325875, “Computer-aided design, synthesis and biological characterization of novel inhibitors for PKMYT1” (Eur J Med Chem, 2019).
pIC50, pKi: −log10 of the molar value.

Experiments:
[1] = biological target: T1, Membrane-associated tyrosine- and threonine-specific cdc2-inhibitory kinase (Homo sapiens) (UniProt Q99640); experiment: Displacement of (6-FAM)KI(pY)VV from PKMYT1 kinase domain (unknown origin) at 20 uM by fluorescence polarization binding assay relative to control
T1 sequence (whole entry): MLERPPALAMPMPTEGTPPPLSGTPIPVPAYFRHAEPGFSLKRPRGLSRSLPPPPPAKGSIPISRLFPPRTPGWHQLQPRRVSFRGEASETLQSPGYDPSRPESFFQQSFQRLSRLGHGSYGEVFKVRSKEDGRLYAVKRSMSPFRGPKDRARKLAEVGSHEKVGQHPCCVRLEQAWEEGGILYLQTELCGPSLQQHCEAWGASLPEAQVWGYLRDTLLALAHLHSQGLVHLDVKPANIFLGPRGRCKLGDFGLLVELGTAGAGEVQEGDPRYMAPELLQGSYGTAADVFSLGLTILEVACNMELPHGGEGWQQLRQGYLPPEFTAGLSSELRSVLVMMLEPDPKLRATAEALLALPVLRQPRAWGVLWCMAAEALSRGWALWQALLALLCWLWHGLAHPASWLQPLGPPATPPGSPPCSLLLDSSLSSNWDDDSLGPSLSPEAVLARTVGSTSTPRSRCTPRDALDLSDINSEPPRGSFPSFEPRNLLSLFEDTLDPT
Outline: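 PKMYT1 kinase domain (recombinantly expressed and purified) used in a fluorescence anisotropy binding assay with a fluorescently labelled ATP-competitive tracer. Each compound screened at 20 μM in triplicate. Dasatinib 10 μM served as inhibitory control and 1% DMSO as vehicle control. Compounds giving >60% tracer displacement were retested at 20 and 5 μM in triplicate.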

[2] = biological target: T2, Membrane-associated tyrosine- and threonine-specific cdc2-inhibitory kinase (Homo sapiens, UniProt Q99640); experiment: Displacement of (6-FAM)KI(pY)VV from full length PKMYT1 (unknown origin) by fluorescence polarization immuno assay
T2 sequence (Q99640 whole entry): T1 sequence (whole entry)
Outline: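 Full-length PKMYT1, expressed and purified, was tested in the fluorescence polarization-based activity assay (FPIA) to give IC50 and Ki. Controls were 10 μM dasatinib and 1% DMSO. Anisotropy r was calculated, and Δr was taken as the difference between the PKMYT1 reaction and the reaction without PKMYT1. Data are given as means ± SEM.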

[3] = biological target: T2, Membrane-associated tyrosine- and threonine-specific cdc2-inhibitory kinase; experiment: […] from PKMYT1 kinase domain (unknown origin) by fluorescence polarization binding assay

| Compound | inhibition [1] | pIC50 [2] | pIC50 [3] | pKi [3] |
| --- | --- | --- | --- | --- |
| Cc1ccc(Nc2nc(Nc3ccc(N4CCOCC4)cc3)ncc2Br)cc1O | 26.7% |  |  |  |
| Oc1cccc(Nc2nc(Nc3ccc(N4CCOCC4)cc3)nc3c2SCC3)c1 | < 10% |  |  |  |
| COc1cnc(Nc2ccc(N3CCOCC3)cc2)nc1Nc1ccc(C)c(O)c1 | 100% | 6.51 | 5.03 |  |
| COc1ccc(Nc2nc(Nc3ccc(N4CCOCC4)cc3)ncc2OC)cc1O | 39.7% |  |  |  |
| COc1ccc(Nc2nc(Nc3ccc(N4CCOCC4)cc3)ncc2Br)cc1O | 27% |  |  |  |
| Cc1cnc(Nc2ccc(N3CCOCC3)cc2)nc1Nc1cc(O)ccc1Cl | < 10% |  |  |  |
| Oc1ccc(Cl)c(Nc2nc(Nc3ccc(N4CCOCC4)cc3)ncc2Cl)c1 | < 10% |  |  |  |
| CSc1cnc(Nc2ccc(N3CCOCC3)cc2)nc1Nc1cc(C)ccc1Cl | 13% |  |  |  |
| Oc1cccc(Nc2nc(Nc3ccc(N4CCOCC4)cc3)ncc2Br)c1 | 21.1% |  |  |  |
| Cc1cnc(Nc2ccc(N3CCOCC3)cc2)nc1Nc1cccc(O)c1 | < 10% |  |  |  |
| Cc1ccc(Nc2nc(Nc3ccc(N4CCOCC4)cc3)ncc2OCc2ccccc2)cc1O | < 10% |  |  |  |
| Cc1cc(Nc2ncc3cc(-c4c(Cl)cccc4Cl)c(=O)n(C)c3n2)ccc1F |  |  |  | 5.87 |
| COc1cnc(Nc2ccc(N3CCOCC3)cc2)nc1Nc1cccc(O)c1 | 74.8% |  |  |  |
| CNC(=O)c1ccccc1Nc1nc(Nc2ccc(N3CCOCC3)cc2)ncc1OC | 100% | 6.02 | 5.20 |  |
| CSc1cnc(Nc2ccc(N3CCOCC3)cc2)nc1Nc1cccc(O)c1 | 100% | 5.81 | 5.22 |  |
| Oc1cccc(Nc2nc(Nc3ccc(N4CCOCC4)cc3)ncc2Cl)c1 | 75% | 6.21 | 5.22 |  |
